Compound activity from PubChem BioAssay.
Hits are enriched below; roughly 3.5% of the tested compounds scored in any of these assays.
MrgX1 agonist = agonists of human MrgX1 receptor; MrgX1-HEK293 cells, Fluo-4 calcium fluorescence, agonist mode; stronger effect = higher value; B-score at 10 µM; 310,000 tested, 0.44% active; AID 588627; Q96LB2;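 active = calcium response B-score plate-corrected fluorescence ratio at least 3 library SD, with starting fluorescence B-score inside 5 SD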
Target sequence (Q96LB2 whole entry, looked up): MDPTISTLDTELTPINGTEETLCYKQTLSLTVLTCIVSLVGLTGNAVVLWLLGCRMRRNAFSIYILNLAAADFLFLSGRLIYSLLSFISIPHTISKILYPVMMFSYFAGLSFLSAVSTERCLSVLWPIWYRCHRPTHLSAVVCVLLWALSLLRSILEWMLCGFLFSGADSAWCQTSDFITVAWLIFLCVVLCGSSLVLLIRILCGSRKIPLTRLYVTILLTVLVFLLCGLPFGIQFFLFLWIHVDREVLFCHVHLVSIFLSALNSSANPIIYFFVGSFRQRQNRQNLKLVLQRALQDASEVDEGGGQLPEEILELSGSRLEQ
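System: HEK293 cells stably expressing human MrgX1 receptor; Dosing: test compound in the initial addition of three; Schedule: overnight plating, then 30 min 37 °C plus 30 min room-temperature dye loading; Detection: kinetic calcium dye fluorescence, Fluo-4 NW; Controls: per-plate positive and negative controls for Z′ factor.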
RGS4 act = RGS4 potentiation or activation. HEK293 M3R/inducible RGS4, carbachol calcium flux Fluo4; stronger effect = lower value. AID 463111. 310,000 tested, 0.92% active. B-score at 10 µM;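 active = B-score of the integrated calcium signal more than 4 SD below the library mean, with starting fluorescence not abnormally high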;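 note: negative B-score means reduced calcium response which marks RGS4 activation or potentiation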
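Material: Inducible-RGS4 HEK293 cells carrying M3 receptor; also added: carbachol at ECmax as muscarinic agonist stimulus; incubation: compound preincubation 20 min at room temperature before agonist; signal: Fluo4-AM (2 µM) calcium-flux fluorescence, kinetic read; measure: integrated calcium ratio converted to B score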
RGS4 block = inhibitors of human RGS4 | P49798 | 310,000 tested, 0.45% active | B-score at 10 µM | AID 463165 | HEK293 M3R/RGS4 inducible, Fluo-4 calcium flux; stronger effect = higher value; triggered by carbachol at its EC20;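 active = B-score, a plate-corrected calcium signal, over three deviations above library mean, with baseline fluorescence within five deviations of library mean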;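 note: RGS4 expression induced by doxycycline in cells with stable M3 receptor; B-score is computed from the integrated fluorescence ratio over baseline after carbachol; higher B-score means a larger calcium signal and so more RGS4 inhibition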
Target sequence (P49798 whole entry, looked up): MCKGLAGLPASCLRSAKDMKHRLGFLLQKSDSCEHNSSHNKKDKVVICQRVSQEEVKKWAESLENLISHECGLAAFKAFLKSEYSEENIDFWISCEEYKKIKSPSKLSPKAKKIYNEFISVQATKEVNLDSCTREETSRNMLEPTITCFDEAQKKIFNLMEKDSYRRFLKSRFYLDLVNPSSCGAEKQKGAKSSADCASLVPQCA
MrgX1 allo act = allosterically activates human MrgX1 receptor signaling | B-score at 10 µM | 310,000 tested, 0.63% active | AID 588675 | MrgX1-HEK293, Fluo-4 calcium flux, FDSS; stronger effect = higher value | Q96LB2;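 active = plate-corrected calcium response at least 3 library SD above typical, normal starting fluorescence, not activating the receptor alone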;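 note: compound read alongside a low EC10 to EC30 dose of BAM8-22 agonist; peak minus trough fluorescence over baseline measured at the second addition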
MrgX1 antag = blocks BAM8-22 activation of human MrgX1 receptor; Q96LB2; MRGX1-HEK293 calcium flux, Fluo-4, BAM8-22 antagonism; stronger effect = lower value; B-score at 10 µM; 310,000 tested, 1.3% active;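 active = calcium-response B-score plate-corrected more than 3 library SD below zero, starting fluorescence within 5 deviations, no agonist response on first addition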;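 note: peak minus trough fluorescence over baseline after final BAM8-22 challenge near maximal dose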
MrgX1 PAM conf = confirmation of human MrgX1 receptor positive allosteric modulators. shares compounds with MrgX1 allo act. MrgX1-HEK293, Fluo-4 calcium fluorescence, FDSS. activation (ratio percentage), % at 10 µM. 1,200 tested, 13% active;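 active = ratio at least 3 SD above the weak peptide control, stable starting fluorescence, no direct agonism earlier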;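 note: compound followed by low BAM8-22 agonist challenge near EC20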
HEK293 Ca flux = MrgX1 antagonist counter-screen hit in parental HEK293 cells. 4,000 tested, 2% active. Fluo-4 calcium fluorescence, FDSS. shares compounds with MrgX1 antag. fluorescence ratio F(max-min)/F0 at 10 µM;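 active = duplicate-averaged calcium fluorescence ratio at least three times the standard deviation of buffer wells, a nonspecific response in parental cells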
HEK293 Ca counter = activity in parental HEK293 cells without MrgX1. shares compounds with MrgX1 antag. parental HEK293 calcium flux, Fluo-4 fluorescence ratio; stronger effect = higher value. fluorescence ratio F(max-min)/F0 at 10 µM. 4,000 tested, 0.4% active. AID 624114;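 active = calcium fluorescence ratio, averaged over duplicates, at least 3 SD of the buffer-well ratio, meaning a nonspecific response in receptor-free cells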;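 note: untransfected parental HEK293 lacking MrgX1 used as counterscreen for MrgX1 allosteric activators; fluorescence change taken during the second addition on a kinetic imager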
HEK293 Ca cntr2 = activity in parental HEK293 cells lacking MrgX1 receptor. shares compounds with MrgX1 antag. Fluo-4 calcium fluorescence (FDSS); stronger effect = higher value. fluorescence ratio F(max-min)/F0 at 10 µM. 4,000 tested, 8.7% active. AID 624115;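 active = calcium fluorescence ratio at least three times the spread of buffer wells, meaning a non-specific response in parental cells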
Numbers without * were called inactive; i = inactive; x = not tested or not shown.

SMILES	MrgX1 agonist	RGS4 act	RGS4 block	MrgX1 allo act	MrgX1 antag	MrgX1 PAM conf	HEK293 Ca flux	HEK293 Ca counter	HEK293 Ca cntr2
COc1cccc(C(=O)Nc2nnc(-c3ccc(Cl)cc3)o2)c1	i	i	i	8.38*	i	i	i	i	i
CCN(CC)S(=O)(=O)c1cc(Br)c(C)cc1OC	i	i	i	8.64*	i	i	i	i	i
O=C(Nc1cc(SCCO)cc([N+](=O)[O-])c1)c1ccc(Br)o1	i	i	i	i	i	x	x	x	x
O=C(OCC(=O)N1CCCC1)c1ccc(S(=O)(=O)Nc2ccccc2)cc1	i	i	i	12.2*	i	i	i	i	i
CCOC(=O)C(=O)Nc1nnc(CCc2ccccc2)s1	i	i	i	7.72*	i	i	i	i	i
COc1ccc(C(=O)Nc2ccc(NC(=O)c3cc(OC)c(OC)c(OC)c3)cn2)cc1	i	i	i	i	i	x	x	x	x
CCOn1c(=O)c(-c2ccc(OC)cc2)[n+]([O-])c2ccccc21	i	i	i	i	i	x	x	x	x
COc1cc(C(=O)NNC(=O)Nc2ccc([N+](=O)[O-])cc2)cc(OC)c1OC	i	i	i	i	i	x	x	x	x
O=C(c1ccccc1)c1nc[nH]c1C(=O)Nc1ccccc1	i	i	i	9.87*	i	i	i	i	i
O=C(Nc1ccc(Br)cc1)c1ccccc1Br	i	i	i	16.3*	i	i	i	i	i
Cc1c(C(c2ccc(F)cc2)c2c(C)n(C)n(-c3ccccc3)c2=O)c(=O)n(-c2ccccc2)n1C	i	i	i	i	i	x	x	x	x
CCCC(=O)Oc1ccc(C2NC(=O)c3ccccc3O2)cc1OC (stereo not given)	i	i	i	i	i	x	x	x	x
COc1ccc(NC(=S)N(CCN2CCCCC2)Cc2ccco2)cc1	i	i	i	10.3*	i	i	i	i	i
CCN(c1cccc(C)c1)S(=O)(=O)c1ccc(-n2cccn2)cc1	i	i	i	6.99*	i	i	i	i	i
CCN(c1ccccc1)S(=O)(=O)c1ccc(Cl)nc1	i	i	i	9.38*	i	i	i	i	i
Cc1[nH]c2ccccc2c1/C=N/NC(N)=S	i	i	i	i	i	x	x	x	x
CCOc1ccccc1N1CCN(C(=O)Nc2cccc(Cl)c2)CC1	i	i	i	11.1*	i	i	i	i	i
O=C(Nc1nc(-c2cccs2)c(C(=O)C(F)(F)F)s1)c1ccco1	i	i	i	7.6*	i	i	i	i	i
CCC(CC)C(=O)c1c[nH]c(C(=O)NCc2ccc(F)cc2)c1	i	i	i	i	i	x	x	x	x
CN(CC(=O)Nc1ccc(Cl)cc1)C(=O)Cn1[nH]c(=O)c2ccccc2c1=O	i	i	i	i	i	x	x	x	x
CCOc1ccccc1NC(=O)CCS(=O)(=O)c1cccc2nonc12	i	x	x	7.5*	i	i	i	i	i
CC/C(=C\C(=O)c1cccnc1)Nc1ccc(C)c(C)c1	i	i	i	8.67*	i	i	i	i	i
COc1ccc(NC(=O)N2CCCc3ccccc32)cc1	i	i	i	i	i	x	x	x	x
COc1ccc(NC(=O)c2csc3c2CCCCC3)c(OC)c1	i	i	i	19*	i	i	i	i	i
COc1ccc(OC)c2sc(N(CCN(C)C)C(=O)c3cc(Cl)sc3Cl)nc12	i	i	i	21.2*	i	i	i	i	i
SMILES	MrgX1 agonist	RGS4 act	RGS4 block	MrgX1 allo act	MrgX1 antag	MrgX1 PAM conf	HEK293 Ca flux	HEK293 Ca counter	HEK293 Ca cntr2
CCOC(=O)c1cccc(NC(=O)CCc2ccccc2)c1	i	i	i	8.08*	i	i	i	i	i
O=C(NCCO)c1ccc2nc(-c3ccco3)c(-c3ccco3)nc2c1	i	i	i	i	i	x	x	x	x
COc1cc(CNn2cn[nH]c2=S)cc(Br)c1OCc1ccccc1F	i	i	i	6.47*	i	i	i	i	i
CCn1nc(C)c(CCC(=O)O)c1C	i	i	i	10.1*	i	i	i	i	i
COc1ccccc1-c1csc(NC(=O)c2ccc(N3C(=O)CCC3=O)cc2)n1	i	i	i	i	i	x	x	x	x
CCOc1cc(N2CCOCC2)c(OCC)cc1NC(=O)COC(=O)COc1cc(C)cc(C)c1	i	i	i	i	i	x	x	x	x
CCCn1c(SCC(=O)Nc2cccc(NC(C)=O)c2)nnc1C(C)C	i	i	i	i	i	x	x	x	x
Cc1ccc(C)n1-n1cnc2sc(-c3ccccc3)cc2c1=O	i	i	i	7.75*	i	i	i	i	i
COc1ccc(N2CC(C(=O)Nc3cc(C)ccn3)CC2=O)cc1 (stereo not given)	i	i	i	8.09*	i	i	i	i	i
CC(C)(C)NC(=O)COc1coc(CN2CCN(C(=O)c3ccco3)CC2)cc1=O	i	i	i	i	i	x	x	x	x
CC1(C)Cc2c(cnn2-c2cccc(F)c2)C(NC(=O)c2ccc[n+]([O-])c2)C1 (stereo not given)	i	i	i	i	i	x	x	x	x
CC(=O)Nc1ccc(S(=O)(=O)NCc2ccc(C(=O)N3CCOCC3)cc2)cc1	i	i	i	7.38*	i	i	i	i	i
CCOc1ccccc1NC(=O)Cc1coc2ccc(C)cc12	i	i	i	14*	i	i	i	i	i
NS(=O)(=O)c1ccc(N/N=C/c2ccncc2)cc1	i	i	i	i	i	x	x	x	x
